Published values from different studies.
Compare with care: the assays were run in different laboratories.
Target: Vascular endothelial growth factor receptor 1 (FLT1, Homo sapiens, UniProt P17948)

| SMILES | assay | setting | measurement | value |
| --- | --- | --- | --- | --- |
| CC(C)(O)[C@H]1CC[C@H](Nc2ccc3ncc(-c4cccc(C(F)(F)F)c4)n3n2)CC1 | enzyme activity, inhibitor | 1 µM | remaining activity | 92.5% |
| CC/C(=N\NC(=O)NCc1cccc(O)c1)c1ccc(O)c(C)c1O | enzyme activity, inhibitor | 0.1 µM | inhibition | 2.5% |
| N#CCCc1ccc2c(c1)-c1[nH]c3ccc([N+](=O)[O-])cc3c1CC(=O)N2 | cell-free assay | 0.5 µM | remaining signal | 99.7% |
| O=S(=O)(NC1CCC(c2cc(F)ccc2F)(S(=O)(=O)c2ccc(Cl)cc2)CC1)C(F)(F)F (centres unmarked) | cell-free assay, competition with immobilised ligand | 1 µM | remaining binding | 86% |
| Cc1sc(C(=O)NC2COC2)cc1-n1cc(NC(=O)Nc2c(F)cccc2Cl)cn1 | enzyme activity, inhibitor | 10 µM | remaining activity | 84.1% |
| CNC(=O)c1cc(Oc2ccc(NC(=O)Nc3ccc(Cl)c(C(F)(F)F)c3)cc2)ccn1 | cell-free assay | 0.5 µM | remaining signal | 50.5% |
| Cc1nccc(COC(=O)N2C[C@@H]3[C@@H](CNC(=O)c4ccc5[nH]nnc5c4)[C@@H]3C2)n1 | cell-free assay, competition with immobilised ligand | 1 µM | remaining binding | 100% |
| Nc1ncnc2occ(-c3ccc(NC(=O)Nc4cc(C(F)(F)F)ccc4F)cc3)c12 | cell-free assay | 20 µM | remaining signal | 0.55% |
| Cc1cc(-n2nc(Cc3cc(F)cc(C(F)(F)F)c3)nc2C)ccc1C(N)=O | cell-free assay, competition with immobilised ligand | 1 µM | remaining binding | 100% |
| CN(c1ncccc1CNc1nc(Nc2ccc3c(c2)CC(=O)N3)ncc1C(F)(F)F)S(C)(=O)=O | enzyme activity, inhibitor | 1 µM | inhibition | 80% |
| CSc1cccnc1N1CCN(Cc2nc3ccccc3[nH]2)CC1 | cell-free assay, competition with immobilised ligand | 1 µM | remaining binding | 100% |
| COc1cc(/C=C/C(=O)CC(=O)/C=C/c2ccc(O)c(OC)c2)ccc1O | enzyme activity, inhibitor | 1 µM | activity vs control | 67% |
| C[C@@H](c1cccc(C#N)c1)n1cc(Cl)cc(C(N)=O)c1=N | cell-free assay, competition with immobilised ligand | 1 µM | remaining binding | 100% |
| COc1cc2ncnc(Nc3ccc(Oc4ccccc4)cc3C)c2cc1OC | enzyme activity, inhibitor | 1 µM | inhibition | -2% |
| C=CC(=O)Nc1cc(Nc2nccc(Nc3cc(Cl)c(F)cc3C(C)(C)O)n2)c(OC)cc1N1CC[C@@H](N(C)C)C1 | enzyme activity, inhibitor | 1 µM | inhibition | 0% |
| Cc1ccc(Nc2nccc(N(C)c3ccc4c(C)n(C)nc4c3)n2)cc1S(N)(=O)=O | enzyme activity, inhibitor | 0.3 µM | inhibition | 100% |
| O=C(Nc1cnn(-c2csc(C(=O)NC3COC3)c2)c1)Nc1ccccc1Cl | enzyme activity, inhibitor | 5 µM | remaining activity | 101% |
| Cc1cc(NC(=O)c2cccc3cc(-c4cccc5[nH]nc(N)c45)ccc23)ccc1F | enzyme activity, inhibitor | 0.1 µM | activity vs control | 2% |
| CCCOc1ccc([C@@H]2[C@@H](C(=O)O)[C@H](c3ccc4c(c3)OCO4)CN2CC(=O)Nc2c(CC)cccc2CC)cc1 | cell-free assay, competition with immobilised ligand | 1 µM | remaining binding | 94% |
| CC(C)(C)c1nc(-c2cccc(NS(=O)(=O)c3c(F)cccc3F)c2F)c(-c2ccnc(N)n2)s1 | enzyme activity, inhibitor, radiometric | 1 µM | remaining activity | 84% |
| CCN(CC)CCNC(=O)c1c(C)[nH]c(/C=C2\C(=O)Nc3ccc(F)cc32)c1C | enzyme activity, inhibitor | 0.3 µM | inhibition | 99% |
| CC(C)CC(=O)N1CCc2nc(-c3ccc(Br)cc3)nc(N(C)Cc3ccccc3)c2C1 | cell-free assay, competition with immobilised ligand | 0.1 µM | remaining binding | 100% |
| Nc1nc(NC2CCCCC2)sc1C(=O)c1ccccc1 | enzyme activity, inhibitor | 10 µM | remaining activity | 57% |
| Cc1cnc(NC2CCOCC2)nc1-n1cnc(C(=O)NC(CN)c2cc(F)cc(Cl)c2)c1 (centres unmarked) | enzyme activity, inhibitor, radiometric | 1 µM | remaining activity | 92% |
| COc1cc(Cl)c(C(=O)N[C@@H](CN[C@H]2CC[C@@H](N)CC2)Cc2ccc(C#N)cc2)cc1-c1ccc(CN[C@H](C)c2ccc(C)cc2)o1 | enzyme activity, inhibitor | 1 µM | remaining activity | 102% |
| CNCc1ccc(-c2cc(-c3nc(-c4ccc(S(=O)(=O)C(C)C)cc4)cnc3N)on2)cc1 | enzyme activity, inhibitor | 2 µM | inhibition | 83% |
| COc1cc(-c2cn(C3CCc4c(F)cccc4N(CC(F)(F)F)C3=O)nn2)ccc1-n1cnc(C)c1 (centres unmarked) | cell-free assay, competition with immobilised ligand | 1 µM | remaining binding | 97% |
| COc1cc(Nc2cnc(C#N)c(O[C@H](C)CN(C)C)n2)ncc1-c1cnn(C)c1 | enzyme activity, inhibitor, radiometric | 1 µM | remaining activity | 90% |
| O=C1Nc2ccc(Cl)cc2C1=Cc1cc(Cl)c(O)c(Cl)c1 | cell-free assay | 0.5 µM | remaining signal | 85% |
